Compound activity from PubChem BioAssay.
SENP8 block-1: SENP8 protease inhibitors, primary screen, biochemical, luminescence | Sentrin-specific protease 8 (Homo sapiens), Q96LD8 | purified SENP8, Z-RLRGG-aminoluciferin cleavage | inhibition, % at 10 µM | actives 1.2% (n = 330,000); in the data active means inhibition above about 50%
Target sequence (Q96LD8 whole entry, looked up): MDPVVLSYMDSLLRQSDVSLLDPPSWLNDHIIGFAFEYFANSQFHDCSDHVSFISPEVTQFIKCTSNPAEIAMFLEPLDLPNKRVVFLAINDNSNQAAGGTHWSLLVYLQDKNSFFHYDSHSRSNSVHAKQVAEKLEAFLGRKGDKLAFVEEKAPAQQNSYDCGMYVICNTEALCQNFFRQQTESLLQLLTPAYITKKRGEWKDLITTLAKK
SENP7 inh: SENP7 protease inhibitors, primary screen, biochemical, luminescence, uHTS; inhibition, % at 5 µM; Sentrin-specific protease 7 (Homo sapiens), Q9BQF6; recombinant SENP7, Z-RLRGG-aminoluciferin luminescence, 40 min; actives 1.5% (n = 330,000); AID 434973, 2010;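 active means inhibition above about 50% at the single test dose, limit read from the data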;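 further: plate controls were DMSO with enzyme for no effect and no enzyme buffer wells for full effect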
SENP1 inh: human SENP1 catalytic domain inhibitors, primary screen, biochemical, FRET, uHTS | recombinant SENP1 catalytic domain, CyPet-SUMO1-YPet FRET cleavage | AID 624204, 2012 | Sentrin-specific protease 1 (Homo sapiens), Q9P0U3 | inhibition, % at 10 µM | actives 0.21% (n = 360,000);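 active means inhibition at least 30% at 10 µM, raw YFP signal under a set limit, fluorescence ratio 0.5 to 1.5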;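 further: 0% = enzyme with DMSO and 100% = no enzyme wells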
Target sequence (Q9P0U3 419-644 limits assumed): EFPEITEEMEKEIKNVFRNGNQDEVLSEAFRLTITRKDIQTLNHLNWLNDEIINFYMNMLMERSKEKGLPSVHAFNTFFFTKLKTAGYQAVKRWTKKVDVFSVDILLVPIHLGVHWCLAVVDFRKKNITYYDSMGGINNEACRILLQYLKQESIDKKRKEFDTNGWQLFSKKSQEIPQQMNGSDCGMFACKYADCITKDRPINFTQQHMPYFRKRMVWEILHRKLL
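Controls: no-enzyme wells low, DMSO-plus-enzyme wells high control. Test system: human recombinant His6-tagged SENP1 catalytic domain enzyme. Reagent: SFCypet-SUMO1-SFYpet FRET protein substrate, 25 nM final. Doses: one dose per compound, 10 µM, 0.5% DMSO. Detection: FRET, CFP and YFP emission. Timing: 50 min reaction at room temperature.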
SENP6 inh: SENP6 protease inhibitors, primary screen, biochemical, luminescence, uHTS. inhibition, % at 10 µM. actives 1.8% (n = 330,000). Recombinant SENP6 catalytic domain, aminoluciferin luminescence;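 active means inhibition above about 50% at the single tested dose, limit read from the data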;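 further: plate controls were DMSO wells with enzyme for no effect and DMSO wells lacking enzyme for full effect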
SENP8 block-2: human SENP8 protease inhibitors, primary screen, biochemical, fluorescence, Nedd8 protein substrate, uHTS; Sentrin-specific protease 8 (Homo sapiens), Q96LD8; recombinant SENP8; AID 602440, 2012; inhibition, % at 20 µM; actives 0.64% (n = 360,000); in the data active means inhibition mostly above about 40%, no sharp cut-off; inactive means mostly below about 27%
SENP8 confirm: SENP8 protease inhibitors, retest, confirmation, biochemical, luminescence, single concentration; inhibition, % at 12.5 µM; actives 40% (n = 6,200); shares compounds with SENP7 inh; Recombinant SENP8, Z-RLRGG-aminoluciferin luminescence, 60 min; AID 488912, 2010;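 active means mean inhibition across replicates above about 50%, limit read from the data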
SENP6 conf: SENP6 protease inhibitors, confirmation, biochemical, luminescence, single concentration. shares compounds with SENP7 inh. recombinant SENP6, Z-RLRGG-aminoluciferin luminescence. inhibition, % at 12.5 µM. actives 58% (n = 6,200). AID 488915, 2010
SENP7 confirm: SENP7 protease inhibitors, retest, confirmation, biochemical, luminescence, single concentration; recombinant SENP7, Z-RLRGG-aminoluciferin luminescence, 40 min; actives 69% (n = 6,200); shares compounds with SENP7 inh; inhibition, % at 12.5 µM
Casp3 SENP sel: caspase-3 protease inhibitors, confirmation, selectivity assay for SENP inhibitor project, biochemical, single concentration; shares compounds with SENP7 inh; purified caspase-3, Z-DEVD-aminoluciferin luminescence, 60 min; inhibition, % at 12.5 µM; actives 60% (n = 6,200);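 active means mean inhibition above about 50%, limit read from the data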;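 further: plate controls were enzyme with DMSO for no effect and wells without caspase-3 for full effect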
Luc interf: interferes with luciferase luminescence in SENP counter-screen. actives 39% (n = 6,200). Pre-incubated SENP8/Z-RLRGG-aminoluciferin, luciferase luminescence interference. AID 488919. inhibition, % at 12.5 µM. shares compounds with SENP7 inh;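 active means mean inhibition above about 50% when retested at one dose, limit read from the data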;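 further: plate controls were DMSO wells with completed reaction for no effect and substrate without enzyme for full effect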
Numbers without * were called inactive; nt = no result shown. An excerpt weighted towards active compounds, which were near 2.5% of everything screened.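 How the source made its calls, unless noted: active means mean inhibition above about 50% in the one-dose retest (limit read from the data); inactive means the rest.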

SMILES	SENP8 block-1	SENP7 inh	SENP1 inh	SENP6 inh	SENP8 block-2	SENP8 confirm	SENP6 conf	SENP7 confirm	Casp3 SENP sel	Luc interf
CC(C)NC(=O)NC(=O)COC(=O)c1ccc([N+](=O)[O-])cc1Cl	-8	8	0	-3	16	nt	nt	nt	nt	nt
CCc1nc(SCC(=O)NC2CC2)c2c(C)c(C)sc2n1	1	12	0	10	9	nt	nt	nt	nt	nt
N/C(=N\OC(=O)c1ccc(Cl)cc1[N+](=O)[O-])c1ccccn1	53*	51*	0	59*	3	38	43	77*	77*	4
COc1cc(NC(=O)c2csc3c2CCCC3)ncn1	47	-1	0	61*	12	11	5	12	10	6
CC(C)NC(=O)C(=O)Nc1cc2c3c(c1)C(C)C(=O)N3CCC2 (stereo not given)	4	5	2	-10	11	nt	nt	nt	nt	nt
Cc1ccc(Nc2nc(-c3cccs3)cs2)nc1	91*	43	-4	93*	-57	-3	98*	102*	85*	68*
COc1ccc(Br)cc1CNC(=O)CN1C(=O)C(c2ccccc2)Oc2cccnc21 (stereo not given)	8	1	-32	6	-67	nt	nt	nt	nt	nt
COc1ccc(NC(=O)Nc2ccccc2C(N)=O)cc1OC	7	36	2	-22	11	nt	nt	nt	nt	nt
COc1cc2sc3ccc(-c4ccc(CN5CCOCC5)cc4)cc3c(=O)c2cc1OC	6	11	-150	11	-498	nt	nt	nt	nt	nt
O=C(N/N=C/c1ccc2c(c1)OCO2)c1cccs1	84*	89*	1	76*	-148	92*	93*	100*	94*	90*
Cc1ccc(-c2cnn(-c3cccc([N+](=O)[O-])c3)c2N)cc1	20	53*	-2	52*	11	28	28	71*	38	2
COc1cccc(CNc2cnc3ccccc3c2)c1O	42	38	-7	60*	-304	37	35	77*	34	61*
Cc1nc2cc(NC(=O)Nc3cccc4ccccc34)ccc2n1C	26	80*	-1	39	-131	19	21	74*	71*	9
Cc1cc(NC(=O)CSc2nc3c(C)cccc3cc2C#N)no1	17	-3	20	-5	-12	nt	nt	nt	nt	nt
O=C(O)c1cccc(NC(=S)NC(=O)c2cccc(OCc3ccccc3)c2)c1	34	-4	2	56*	18	71*	61*	76*	8	63*
N/C(=N\OC(=O)c1cccs1)c1cccc(Br)c1	80*	88*	1	21	7	87*	89*	99*	90*	82*
CCOC(=O)c1cc(-c2cc3ccccc3o2)n[nH]1	33	54*	0	72*	-8	63*	61*	81*	48	33
CC(=O)Nc1ccc(S(=O)(=O)Nc2ccc(S(=O)(=O)Nc3nccs3)cc2)cc1	3	-2	1	-8	1	nt	nt	nt	nt	nt
COc1ccc(S(=O)(=O)N2CCC(C(=O)NCc3ccncc3)CC2)cc1C	-2	3	1	-14	9	nt	nt	nt	nt	nt
COc1cccc(NC(=O)Nc2ccccc2SC)c1	51*	47	0	33	12	78*	72*	91*	71*	72*
COc1ccc(NC(=O)c2cc(-c3cccc(OC)c3)on2)cc1	-14	5	2	-20	18	nt	nt	nt	nt	nt
CC(=O)c1cccc2c(O)c(C3=Nc4ccccc4C3=O)[nH]c12	59*	13	-10	54*	-1	48	60*	43	46	19
COc1cc(NC(=O)c2cccc(Br)c2)nc(OC)n1	26	37	0	54*	11	39	36	68*	40	38
Cc1ccc(S(=O)(=O)Nc2nc(-c3ccccc3)cs2)cc1	-5	0	1	8	-4	nt	nt	nt	nt	nt
Cc1cc(O)ccc1-c1ccc2nncn2c1	nt	nt	3	nt	5	nt	nt	nt	nt	nt
SMILES	SENP8 block-1	SENP7 inh	SENP1 inh	SENP6 inh	SENP8 block-2	SENP8 confirm	SENP6 conf	SENP7 confirm	Casp3 SENP sel	Luc interf
CN1C[C@@H]2[C@@H]3C(=O)N(C)C(=O)[C@@H]3[C@](C)(C1=O)N2C(=O)c1ccccc1	nt	nt	2	nt	14	nt	nt	nt	nt	nt
N#CCCCC#Cc1ccc2c(c1)COc1c3ccccc3nn1-2	90*	89*	1	93*	13	51*	96*	66*	68*	13
CCOC(=O)C1CCN(Cc2ccc(O)c(OC)c2)CC1	2	12	2	96*	10	6	0	-2	-2	-1
CC(=O)NC(=S)Nc1ccc(-c2nc3ccc(C)cc3s2)cc1	-10	12	-47	3	-290	nt	nt	nt	nt	nt
COc1ccc(NC2CCCN(C(=O)CN3C(=O)c4ccccc4C3=O)C2)cc1OC (stereo not given)	5	1	1	11	25	nt	nt	nt	nt	nt
O=C(NC(=S)/C(=C1\CCCCCN1)[N+](=O)[O-])c1ccccc1	57*	60*	1	60*	14	77*	71*	93*	74*	10
Clc1ccc(Nc2nc(-c3ccncc3)cs2)cc1	-7	7	-2	5	-17	nt	nt	nt	nt	nt
C=CCn1c(SCC(=O)Nc2ccc(NC(=O)c3ccco3)c(OC)c2)nnc1-c1ccncc1	-4	13	-1	74*	1	-24	-20	-11	-12	-8
Cc1cc(C)nc(Nc2nc(C(N)c3ccccc3)cs2)n1 (stereo not given)	nt	nt	0	nt	13	nt	nt	nt	nt	nt
COC(=O)c1ccc(COC(=O)c2ccc(CS(=O)(=O)c3ccc(C)cc3)cc2)cc1	-3	-6	2	-29	20	nt	nt	nt	nt	nt
O=C1C(c2cc(=O)c3ccccc3[nH]2)=C(O)c2ccccc21	97*	100*	2	98*	23	94*	99*	103*	96*	95*
CN(C)c1ccc(/C=N\NC(=O)c2csnn2)cc1	13	40	2	32	-8	nt	nt	nt	nt	nt
Cc1nc(N/C(N)=N/S(=O)(=O)c2ccc([N+](=O)[O-])cc2)nc2ccccc12	-7	-1	2	-2	10	nt	nt	nt	nt	nt
